Structures are written as SMILES. Some results are limits rather than exact numbers.

The nature of data set [1]: Plasma concentration in Harlan C57BL/6 mouse at 5 mg/kg, sc after 1 hr by LC/MS/MS analysis. Type of data set: ADME, organism-based. Details: dose 5 mg/kg, route subcutaneous. In short, it runs like this: (§1)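 Harlan mice were given a single subcutaneous dose at 5, 10 or 20 mg/kg. Blood was sampled at multiple time points over about 8 h, and each sample was used for both total circulating WBC count and plasma drug level. Counts and concentrations were plotted against time for each dose.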

Data set [2] is described as follows: Plasma concentration in Harlan C57BL/6 mouse at 10 mg/kg, sc after 1 hr by LC/MS/MS analysis. Details: dose 10 mg/kg, route subcutaneous. Type of data set: ADME, organism-based. In short, it runs like this: as §1
Data set [3] in a line: Oral bioavailability in jugular pre-cannulated CRL Sprague-Dawley rat at 10 mg/kg. It is filed as ADME, organism-based. Particulars: in vivo. An outline of the steps:
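Oral dosing by gavage at 10 mg/kg, with an i.v. arm at 2 mg/kg. Plasma AUC was calculated for each route, and F was obtained from the dose-normalised ratio of oral to i.v. AUC.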

A short description of data set [4]: Half life in human liver microsomes at 1 uM incubated for 3 mins prior to NADPH addition by LC-MS/MS analysis. Type of data set: ADME. (In general: Microsomes from liver hold many membrane-bound enzymes, among them those of drug oxidation.)
For a further data set, the system named is Liver microsome. The data set can be described thus: Intrinsic clearance in human liver microsomes at 1 uM incubated for 3 mins prior to NADPH addition by LC-MS/MS analysis. Type of data set: ADME. The following applies: 0.05 h.
Data set [5] concerns the target T1, C-X-C chemokine receptor type 5 (Homo sapiens) (UniProt P32302).
T1 sequence (whole entry): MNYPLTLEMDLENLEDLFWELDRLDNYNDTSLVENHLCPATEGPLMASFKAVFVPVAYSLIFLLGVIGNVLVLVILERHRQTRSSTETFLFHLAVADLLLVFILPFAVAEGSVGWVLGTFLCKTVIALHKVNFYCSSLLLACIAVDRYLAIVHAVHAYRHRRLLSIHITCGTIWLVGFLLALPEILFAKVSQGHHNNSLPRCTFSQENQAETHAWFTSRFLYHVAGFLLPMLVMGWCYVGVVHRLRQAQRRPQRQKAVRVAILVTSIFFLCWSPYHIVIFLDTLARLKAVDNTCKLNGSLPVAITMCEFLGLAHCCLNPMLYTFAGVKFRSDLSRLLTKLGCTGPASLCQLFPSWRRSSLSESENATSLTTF
Nature of the data set: Inhibition of CXCR5 (unknown origin) at 10 uM relative to control.

Data set [6] addresses T2, C-X-C chemokine receptor type 3 (Homo sapiens) (UniProt P49682).
T2 sequence (whole entry): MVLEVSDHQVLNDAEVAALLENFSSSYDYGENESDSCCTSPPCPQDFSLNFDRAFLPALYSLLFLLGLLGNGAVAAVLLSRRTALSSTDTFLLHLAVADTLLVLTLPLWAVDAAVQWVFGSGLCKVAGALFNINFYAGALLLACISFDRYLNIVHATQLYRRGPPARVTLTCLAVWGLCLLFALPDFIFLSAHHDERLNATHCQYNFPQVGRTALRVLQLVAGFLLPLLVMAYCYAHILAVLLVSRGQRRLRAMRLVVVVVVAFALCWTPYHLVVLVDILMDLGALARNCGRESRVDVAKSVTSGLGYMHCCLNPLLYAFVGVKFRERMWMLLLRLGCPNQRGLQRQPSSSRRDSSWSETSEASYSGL
Nature of the data set: Inhibition of CXCR3 (unknown origin) at 10 uM relative to control.

Data set [7] concerns the target T3, C-X-C chemokine receptor type 2 (Homo sapiens) (UniProt P25025).
T3 sequence (whole entry): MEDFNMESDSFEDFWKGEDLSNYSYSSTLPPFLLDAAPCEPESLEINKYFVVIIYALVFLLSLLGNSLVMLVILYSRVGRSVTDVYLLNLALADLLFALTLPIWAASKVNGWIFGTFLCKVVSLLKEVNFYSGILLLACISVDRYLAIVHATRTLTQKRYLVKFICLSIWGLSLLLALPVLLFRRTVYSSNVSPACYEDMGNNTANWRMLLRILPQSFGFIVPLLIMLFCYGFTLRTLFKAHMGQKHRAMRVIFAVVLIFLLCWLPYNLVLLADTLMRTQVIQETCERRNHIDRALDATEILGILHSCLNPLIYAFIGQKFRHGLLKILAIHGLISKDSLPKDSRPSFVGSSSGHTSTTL
Nature of the data set: Inhibition of CXCR2 (unknown origin) at 10 uM relative to control.

The target in data set [8] is T4, C-C chemokine receptor type 7 (Homo sapiens) (UniProt P32248).
T4 sequence (whole entry): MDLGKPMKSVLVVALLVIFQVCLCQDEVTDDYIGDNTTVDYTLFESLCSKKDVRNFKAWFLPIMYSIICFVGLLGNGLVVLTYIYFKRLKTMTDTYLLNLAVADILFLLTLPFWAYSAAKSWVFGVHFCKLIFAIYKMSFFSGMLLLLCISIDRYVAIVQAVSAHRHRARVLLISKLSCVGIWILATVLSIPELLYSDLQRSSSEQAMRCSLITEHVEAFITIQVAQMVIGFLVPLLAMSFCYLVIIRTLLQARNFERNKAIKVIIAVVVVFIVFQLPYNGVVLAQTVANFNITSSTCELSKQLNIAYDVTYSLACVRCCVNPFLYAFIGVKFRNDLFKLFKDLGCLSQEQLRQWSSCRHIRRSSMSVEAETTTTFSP
The data set can be described thus: Inhibition of CCR7 (unknown origin) at 10 uM relative to control.

The target in data set [9] is T5, C-C chemokine receptor type 6 (Homo sapiens) (UniProt P51684).
T5 sequence (whole entry): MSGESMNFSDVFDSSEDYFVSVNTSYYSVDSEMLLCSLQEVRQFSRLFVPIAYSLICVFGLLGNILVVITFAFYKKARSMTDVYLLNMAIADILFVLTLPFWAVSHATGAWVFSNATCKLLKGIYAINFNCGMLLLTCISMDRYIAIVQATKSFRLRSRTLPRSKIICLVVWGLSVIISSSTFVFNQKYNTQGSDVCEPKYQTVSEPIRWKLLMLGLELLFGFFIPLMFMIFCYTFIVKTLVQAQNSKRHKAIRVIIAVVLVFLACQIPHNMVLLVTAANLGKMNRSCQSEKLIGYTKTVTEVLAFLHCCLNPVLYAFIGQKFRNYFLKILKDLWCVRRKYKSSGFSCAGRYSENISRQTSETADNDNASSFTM
The data set can be described thus: Inhibition of CCR6 (unknown origin) at 10 uM relative to control.

The nature of data set [10]: Cytotoxicity against human PBMC assessed as cell viability by MTS assay. The following applies: read-out: TC50 (the source's name). It is filed as cell-based. A general note: Tetrazolium dyes change colour on reduction, which living cells bring about.
A short description of data set [11]: Cytotoxicity against human MAGI-CCR5 cells assessed as cell viability after 2 to 6 days by MTS assay. Particulars: MAGI-CCR5 cells.

One may read the bioavailability as dose-corrected exposure relative to a reference, in per cent. The half-life is how long it takes for the measured level to halve. A word on the inhibition: it is the change of the read-out against control, counted positive when it falls. `NCCCCN(C[C@H]1Cc2ccccc2CN1)[C@H]1CCCc2cccnc21`: the concentration at 1 h in [1] came to 725 ng/mL; in [2], 1020 ng/mL. In [3], this compound gave a bioavailability of 63%. The same compound returned a half-life at 1 µM in [4] above 1 h. The CLH in the data set with Liver microsome was below 20 µL/min/mg. The inhibition in data set [5], in [6], in [7], in [8] and in data set [9] was below 10% throughout. Also, the CC50 in data set [10] was 47 µM; in data set [11], above 10 µM.

The record behind these values is ChEMBL document CHEMBL3091329, “Discovery of tetrahydroisoquinoline-based CXCR4 antagonists” (ACS Med Chem Lett, 2013).
